One assay addresses T1, Thyroid hormone receptor (Homo sapiens, UniProt P10827+P10828).
T1 sequence (P10827 whole entry): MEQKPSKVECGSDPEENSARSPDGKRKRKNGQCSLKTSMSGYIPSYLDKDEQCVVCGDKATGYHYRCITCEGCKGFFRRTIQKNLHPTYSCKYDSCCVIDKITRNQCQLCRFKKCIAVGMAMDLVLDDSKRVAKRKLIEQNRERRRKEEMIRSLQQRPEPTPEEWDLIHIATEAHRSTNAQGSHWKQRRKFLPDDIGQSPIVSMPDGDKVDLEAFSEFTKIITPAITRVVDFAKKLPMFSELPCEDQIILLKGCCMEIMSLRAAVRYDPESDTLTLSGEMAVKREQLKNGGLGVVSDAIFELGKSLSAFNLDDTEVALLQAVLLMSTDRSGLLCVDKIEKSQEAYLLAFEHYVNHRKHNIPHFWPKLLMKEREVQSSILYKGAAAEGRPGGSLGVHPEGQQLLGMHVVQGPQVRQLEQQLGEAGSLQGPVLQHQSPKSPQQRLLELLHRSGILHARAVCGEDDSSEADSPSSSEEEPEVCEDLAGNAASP
T1 sequence (P10828 whole entry): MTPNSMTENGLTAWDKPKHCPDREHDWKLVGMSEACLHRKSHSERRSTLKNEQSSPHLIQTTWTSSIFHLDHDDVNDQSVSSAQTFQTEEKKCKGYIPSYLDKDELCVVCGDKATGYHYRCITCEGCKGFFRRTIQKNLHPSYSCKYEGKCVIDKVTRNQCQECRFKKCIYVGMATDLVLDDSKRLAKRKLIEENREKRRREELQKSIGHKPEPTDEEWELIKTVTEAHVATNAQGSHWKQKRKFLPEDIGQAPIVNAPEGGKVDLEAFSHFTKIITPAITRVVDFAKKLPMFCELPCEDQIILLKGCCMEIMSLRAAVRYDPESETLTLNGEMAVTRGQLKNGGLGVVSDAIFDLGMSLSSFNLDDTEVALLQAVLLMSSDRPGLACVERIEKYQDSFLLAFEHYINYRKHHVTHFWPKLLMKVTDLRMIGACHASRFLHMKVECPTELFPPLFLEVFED
Put plainly: Agonist activity at THR in HepG2 cells by whole cell assay. It is filed as functional, cell-based.

The subject of assay [1] is Mus musculus. Put plainly: Increase in heart weight in C57BL/6J mouse at 0.1 mg/kg, po after 11 days. It counts as functional. The procedure, abridged: (§1)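 C57BL/6J mice, 10-12 per group, dosed orally by gavage once daily for 11 days in solutol/ethanol/water 10:10:80. Doses were 0.1, 0.3 and 3.0 mg/kg, given as the ethyl ester. At study end, heart rate was measured by non-invasive tail cuff, then the animals were sacrificed and hearts weighed. Heart weight change is expressed versus control.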

For assay [2], the system named is Mus musculus. Put plainly: Increase in heart weight in C57BL/6J mouse at 0.3 mg/kg, po after 11 days. It counts as functional. The procedure, abridged:
as §1

Assay [3] deals with Mus musculus. Description: Increase in heart weight in C57BL/6J mouse at 3.0 mg/kg, po after 11 days. It counts as functional. The method in brief: as §1
Assay [4] has as its system Mus musculus. Put plainly: Reduction in serum cholesterol in NMIR mouse at 0.1 mg/kg, po after 7 days. It counts as functional. The arrangement: scale not given: the % may be the effect or the level left. The procedure, abridged: (§2)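 At study end, blood was taken retro-orbitally. Serum cholesterol (and triglycerides) were measured enzymatically with commercial kits on an autoanalyzer. Reduction is expressed as percent versus the control group.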

For assay [5], the system named is Mus musculus. Put plainly: Reduction in serum cholesterol in NMIR mouse at 0.3 mg/ kg, po after 7 days. The arrangement: scale not given: the % may be the effect or the level left. It is filed as functional. The method in brief:
as §2

For assay [6], the system named is Mus musculus. Put plainly: Reduction in serum cholesterol in NMIR mouse at 1.0 mg/ kg, po after 7 days. It is filed as functional. The arrangement: scale not given: the % may be the effect or the level left. The method in brief: as §2
For assay [7], the system named is Mus musculus. Put plainly: Reduction in serum cholesterol in NMIR mouse at 3.0 mg/ kg, po after 7 days. The arrangement: scale not given: the % may be the effect or the level left. It counts as functional. The procedure, abridged: as §2

Our source for the EC50 and Activity values is ChEMBL document CHEMBL1139981, “Novel heterocyclic thyromimetics. Part 2” (Bioorg Med Chem Lett, 2007).

One may read the EC50 as the concentration that produces a half-maximal response.

On Thyroid hormone receptor, `CC(C)c1cc(Oc2c(C(C)C)cc(CC3SC(=O)NC3=O)cc2C(C)C)ccc1O` (centres undefined) came in with an EC50 of 70 nM.

In turn, `CC(C)c1cc(Oc2ccc3oc(C(=O)O)cc3c2)ccc1O` showed an EC50 at Thyroid hormone receptor of 1000 nM.

On Thyroid hormone receptor, `COc1ccc(Oc2c(Br)cc3oc(C(=O)O)cc3c2Br)cc1C(C)C` came in with an EC50 of 1000 nM.

The compound `O=C(O)c1cc2c(Br)c(Oc3ccc(O)c(C(=O)c4ccc(F)cc4)c3)c(Br)cc2o1` returned an EC50 at Thyroid hormone receptor of 210 nM.

With `O=C(O)c1cc2c(Br)c(Oc3ccc(O)c(C(O)c4ccc(F)cc4)c3)c(Br)cc2o1` (centres undefined), the EC50 at Thyroid hormone receptor was 22 nM.

`Cc1cc(CC2SC(=O)NC2=O)cc(C)c1Oc1ccc(O)c(C(C)C)c1` (centres undefined) had an EC50 on Thyroid hormone receptor of 0.08 nM.

Compound `Cc1cc2oc(C(=O)O)cc2c(C)c1Oc1ccc(O)c(C(C)C)c1` displayed an EC50 at Thyroid hormone receptor of 110 nM.

The compound `Cc1cc2c(c(C)c1Oc1ccc(O)c(C(C)C)c1)CC(CC(=O)O)O2` (centres undefined) yielded an EC50 on Thyroid hormone receptor of 5.1 nM.

Turning to `Cc1cc2c(CC(=O)O)coc2c(C)c1Oc1ccc(O)c(C(C)C)c1`, the Activity with Mus musculus [1] worked out at 12%; in the assay with Mus musculus [2], 17%; with Mus musculus [3], 27%; with Mus musculus [4] it was 32%; in the assay with Mus musculus [5], 34%; in the assay on Mus musculus [6], 39%. For the same compound, the Activity in the assay on Mus musculus [7] is listed as 41%. The compound further returned an EC50 at Thyroid hormone receptor of 0.3 nM.

At Thyroid hormone receptor, `Cc1ccc(CC2CC(=O)NC(=O)S2)c(C)c1Oc1ccc(O)c(C(C)C)c1` (centres undefined) gave an EC50 of 0.06 nM.

In the case of `Cc1cc2c(CC(=O)O)coc2c(C)c1Oc1ccc(O)cc1`, the EC50 on Thyroid hormone receptor turned out to be 1000 nM.

At Thyroid hormone receptor, `CC(C)c1cc(Oc2c(Br)cc3oc(C(=O)O)cc3c2Br)ccc1O` showed an EC50 of 7 nM.
